≈ marks a conversion by molar mass, not a printed value. Calls of active or inactive are those of the source. No cut-off for these calls is given here.
Each compound was assayed on Micrococcus luteus (assay: Antibacterial activity against Micrococcus luteus ATCC 9341 after 18 hrs by twofold serial agar dilution technique). Conditions: ATCC 9341, 18 h.
Format: functional
Work on `Fc1ccc(NC(=S)Nc2nc[nH]n2)cc1` yielded an MIC of 6.25 mg/L (≈ 26.3 µM).

The compounds below were run on Staphylococcus epidermidis (assay: Antibacterial activity against methicillin-resistant Staphylococcus epidermidis clinical isolate 342/09 after 18 hrs by twofold serial agar dilution technique). Conditions: clinical isolate 342/09, 18 h.
Format: functional
Method in brief: (§1)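 Clinical isolates came from patients in Warsaw Medical University Hospitals and were classed as methicillin-susceptible or -resistant. MIC was determined by twofold serial agar dilution on Mueller–Hinton II agar (CLSI), 3.125–400 µg/mL in agar, with compounds in methanol or DMSO. Inoculum was 10^4 CFU/mL and plates were read after 18 h at 35 °C.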
Compound `Fc1ccc(NC(=S)Nc2nc[nH]n2)cc1` has an MIC of 50 mg/L (≈ 211 µM).

Each compound was assayed on Staphylococcus aureus (assay: Antibacterial activity against methicillin-susceptible Staphylococcus aureus clinical isolate 338/08 after 18 hrs by twofold serial agar dilution technique). Conditions: clinical isolate 338/08, 18 h.
Format: functional
Method in brief: as §1
Work on `Fc1ccc(NC(=S)Nc2nc[nH]n2)cc1` yielded an MIC of 50 mg/L (≈ 211 µM).

What follows are compounds tested on Staphylococcus aureus (assay: Antibacterial activity against methicillin-resistant Staphylococcus aureus clinical isolate 306/08 after 18 hrs by twofold serial agar dilution technique). Conditions: clinical isolate 306/08, 18 h.
Format: functional
Method in brief: as §1
`Fc1ccc(NC(=S)Nc2nc[nH]n2)cc1` showed an MIC of 50 mg/L (≈ 211 µM).

What follows are compounds tested on Staphylococcus aureus (assay: Antibacterial activity against methicillin-resistant Staphylococcus aureus clinical isolate 277/08 after 18 hrs by twofold serial agar dilution technique). Conditions: clinical isolate 277/08, 18 h.
Format: functional
Method in brief: as §1
`Fc1ccc(NC(=S)Nc2nc[nH]n2)cc1` was tested, and the MIC was 50 mg/L (≈ 211 µM).

The compounds below were run on Staphylococcus aureus (assay: Antibacterial activity against methicillin-susceptible Staphylococcus aureus clinical isolate 367/09 after 18 hrs by twofold serial agar dilution technique). Conditions: clinical isolate 367/09, 18 h.
Format: functional
Method in brief: as §1
For `Fc1ccc(NC(=S)Nc2nc[nH]n2)cc1`, the MIC was 50 mg/L (≈ 211 µM).

The compounds below were run on Staphylococcus epidermidis (assay: Antibacterial activity against methicillin-resistant Staphylococcus epidermidis clinical isolate 377/09 after 18 hrs by twofold serial agar dilution technique). Conditions: clinical isolate 377/09, 18 h.
Format: functional
Method in brief: as §1
In the case of `Fc1ccc(NC(=S)Nc2nc[nH]n2)cc1`, the MIC is reported as 50 mg/L (≈ 211 µM).

These compounds were tested on Staphylococcus aureus (assay: Antibacterial activity against Staphylococcus aureus NCTC 4163 after 18 hrs by twofold serial agar dilution technique). Conditions: NCTC 4163, 18 h.
Format: functional
Method in brief: (§2)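 Twofold serial agar dilution on Mueller–Hinton II agar, following CLSI guidelines. Compounds were dissolved in methanol or DMSO and tested at final agar concentrations of 3.125–400 µg/mL. Final inoculum was 10^4 CFU/mL.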
`Fc1ccc(NC(=S)Nc2nc[nH]n2)cc1` gave an MIC of 50 mg/L (≈ 211 µM).

Each compound was assayed on Staphylococcus aureus (assay: Antibacterial activity against Staphylococcus aureus ATCC 25923 at 400 ug/disc after 18 hrs by disc diffusion method). Conditions: ATCC 25923, 18 h, read-out: DIZ.
Format: functional
Method in brief: (§3)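 Disc diffusion per CLSI on Mueller–Hinton II agar; 9 mm paper discs loaded from methanol or DMSO solutions to 400 µg per disc, dried; growth inhibition zone diameter read after 18 h at 35 °C.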
In the case of `Fc1ccc(NC(=S)Nc2nc[nH]n2)cc1`, the zone of inhibition at 400 µg/disc is reported as 18 mm.

Each compound was assayed on Bacillus cereus (assay: Antibacterial activity against Bacillus cereus ATCC 11778 after 18 hrs by twofold serial agar dilution technique). Conditions: ATCC 11778, 18 h.
Format: functional
Compound `Fc1ccc(NC(=S)Nc2nc[nH]n2)cc1` has an MIC of 6.25 mg/L (≈ 26.3 µM).

These compounds were tested on Staphylococcus aureus (assay: Antibacterial activity against methicillin-resistant Staphylococcus aureus clinical isolate 309/08 after 18 hrs by twofold serial agar dilution technique). Conditions: clinical isolate 309/08, 18 h.
Format: functional
Method in brief: as §1
Work on `Fc1ccc(NC(=S)Nc2nc[nH]n2)cc1` yielded an MIC of 50 mg/L (≈ 211 µM).

The compounds below were run on Pseudomonas aeruginosa (assay: Antibacterial activity against Pseudomonas aeruginosa NCTC 6749 at 400 ug/disc after 18 hrs by disc diffusion method). Conditions: not given.
Format: functional, organism-based
Method in brief: as §3
In the case of `Fc1ccc(NC(=S)Nc2nc[nH]n2)cc1`, the “diameter of the inhibition zone (DIZ)” value is reported as “inactive”.

These compounds were tested on Bordetella bronchiseptica (assay: Antibacterial activity against Bordetella bronchiseptica ATCC 4617 at 400 ug/disc after 18 hrs by disc diffusion method). Conditions: not given.
Format: functional, organism-based
Method in brief: as §3
With `Fc1ccc(NC(=S)Nc2nc[nH]n2)cc1` the “diameter of the inhibition zone (DIZ)” value was “inactive”.

What follows are compounds tested on Staphylococcus aureus (assay: Antibacterial activity against methicillin-susceptible Staphylococcus aureus clinical isolate 261/08 after 18 hrs by twofold serial agar dilution technique). Conditions: clinical isolate 261/08, 18 h.
Format: functional
Method in brief: as §1
In the case of `Fc1ccc(NC(=S)Nc2nc[nH]n2)cc1`, the MIC is reported as 50 mg/L (≈ 211 µM).

The compounds below were run on Staphylococcus epidermidis (assay: Antibacterial activity against methicillin-resistant Staphylococcus epidermidis clinical isolate 318/08 after 18 hrs by twofold serial agar dilution technique). Conditions: clinical isolate 318/08, 18 h.
Format: functional
Method in brief: as §1
`Fc1ccc(NC(=S)Nc2nc[nH]n2)cc1` gave an MIC of 50 mg/L (≈ 211 µM).

Each compound was assayed on Staphylococcus epidermidis (assay: Antibacterial activity against methicillin-resistant Staphylococcus epidermidis clinical isolate 341/09 after 18 hrs by twofold serial agar dilution technique). Conditions: clinical isolate 341/09, 18 h.
Format: functional
Method in brief: as §1
`Fc1ccc(NC(=S)Nc2nc[nH]n2)cc1` showed an MIC of 100 mg/L (≈ 421 µM).

What follows are compounds tested on Staphylococcus epidermidis (assay: Antibacterial activity against methicillin-resistant Staphylococcus epidermidis clinical isolate 316/08 after 18 hrs by twofold serial agar dilution technique). Conditions: clinical isolate 316/08, 18 h.
Format: functional
Method in brief: as §1
In the case of `Fc1ccc(NC(=S)Nc2nc[nH]n2)cc1`, the MIC is reported as 100 mg/L (≈ 421 µM).

The compounds below were run on Staphylococcus aureus (assay: Antibacterial activity against Staphylococcus aureus ATCC 29213 after 18 hrs by twofold serial agar dilution technique). Conditions: ATCC 29213, 18 h.
Format: functional
Method in brief: as §2
With `Fc1ccc(NC(=S)Nc2nc[nH]n2)cc1` the MIC was 25 mg/L (≈ 105 µM).

Source: ChEMBL document CHEMBL2062460, “Disubstituted thiourea derivatives and their activity on CNS: synthesis and biological evaluation” (Eur J Med Chem, 2012)
